Data: ChEMBL document CHEMBL3585292, “Anti-dormant mycobacterial activity and target analysis of nybomycin produced by a marine-derived Streptomyces sp” (2015)
≈ marks a conversion by molar mass, not a printed value. Calls of active or inactive are those of the source. The rule behind the calls is not given here.

Key:
[1] = system: Mycolicibacterium smegmatis; test: Antibacterial activity against Mycobacterium smegmatis MC2 155 under hypoxic condition after 96 hrs by MTT assay; format: functional; details: str. MC2 155, 96 h
Outline: (§1)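 MTT microdilution. Mid-log bacilli in 7H9 with 10% OADC, 0.5% glycerol, 0.05% Tween 80, seeded at 1 × 10⁴ CFU/0.1 mL (M. smegmatis) or 1 × 10⁵ CFU/0.1 mL (BCG, M. tuberculosis), then serially diluted sample added. Aerobic incubation at 37 °C; hypoxic incubation at 37 °C under N2 with 0.2% O2. MTT (0.5 mg/mL, 50 µL) added for 12 h more, OD560 read to give MIC.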

[2] = system: Mycolicibacterium smegmatis; test: Antibacterial activity against Mycobacterium smegmatis MC2 155 under aerobic condition after 36 hrs by MTT assay; format: functional; details: str. MC2 155, 36 h; outline: as §1
[3] = Binding affinity to pMV206 DNA (unknown origin) at 260 pmol after 1 hr by agarose gel electrophoresis
[4] = Binding affinity to pMV206 DNA (unknown origin) with cloned 696695 to 700844 bp of Mycobacterium bovis BCG genome overexpressed in Mycobacterium smegmatis ICHO1035 at 260 pmol after 1 hr by agarose gel electrophoresis
[5] = Binding affinity to pMV206 DNA (unknown origin) with cloned 700476 to 702854 bp of Mycobacterium bovis BCG genome overexpressed in Mycobacterium smegmatis ICHO1036 at 260 pmol after 1 hr by agarose gel electrophoresis
[6] = Inhibition of nybomycin probe (2) binding to pMV206 DNA (unknown origin) with cloned 700476 to 702854 bp of Mycobacterium bovis BCG genome overexpressed in Mycobacterium smegmatis ICHO1036 at 60 uM after 1 hr by agarose gel electrophoresis
[7] = system: Mycobacterium tuberculosis; test: Antibacterial activity against Mycobacterium tuberculosis T1413 under aerobic condition after 7 days by MTT assay; format: functional; details: T1413, 168 h; outline: as §1
[8] = system: Mycolicibacterium smegmatis; test: Antibacterial activity against Mycobacterium smegmatis ICHO1035 harboring pMV206 with cloned 696695 to 700844 bp of Mycobacterium bovis BCG genome at 4 ug/ml by agar plate method; format: functional, organism-based
[9] = system: Mycolicibacterium smegmatis; test: Antibacterial activity against Mycobacterium smegmatis ICHO1034 harboring pMV206 with cloned 685769 to 689308 bp of Mycobacterium bovis BCG genome at 2 ug/ml by agar plate method; format: functional, organism-based
[10] = system: Mycolicibacterium smegmatis; test: Antibacterial activity against Mycobacterium smegmatis ICHO2012 harboring pYUB415 with cloned 686465 to 716464 bp of Mycobacterium bovis BCG genome at 2 ug/ml by agar plate method; format: functional, organism-based
[11] = system: Mycolicibacterium smegmatis; test: Antibacterial activity against Mycobacterium smegmatis ICHO1038 harboring pMV261 with cloned 4126836 to 4129396 bp of Mycobacterium bovis BCG genome at 4 ug/ml by agar plate method; format: functional, organism-based
[12] = system: Mycolicibacterium smegmatis; test: Antibacterial activity against Mycobacterium smegmatis ICHO1036 harboring pMV206 with cloned 700476 to 702854 bp of Mycobacterium bovis BCG genome at 2 ug/ml by agar plate method; format: functional, organism-based
[13] = system: Mycolicibacterium smegmatis; test: Antibacterial activity against Mycobacterium smegmatis ICHO1037 harboring pMV261 with cloned 4109204 to 4110235 bp of Mycobacterium bovis BCG genome at 2 ug/ml by agar plate method; format: functional, organism-based
[14] = system: Mycobacterium tuberculosis; test: Antibacterial activity against Mycobacterium tuberculosis H37Rv under aerobic condition after 7 days by MTT assay; format: functional; details: 168 h; outline: as §1
[15] = system: Mycolicibacterium smegmatis; test: Antibacterial activity against Mycobacterium smegmatis ICHO1035 harboring pMV206 with cloned 696695 to 700844 bp of Mycobacterium bovis BCG genome at 2 ug/ml by agar plate method; format: functional, organism-based
[16] = system: Mycobacterium tuberculosis; test: Antibacterial activity against Mycobacterium tuberculosis T1538 under aerobic condition after 7 days by MTT assay; format: functional; details: T1538, 168 h; outline: as §1
[17] = system: Mycolicibacterium smegmatis; test: Antibacterial activity against Mycobacterium smegmatis ICHO2012 harboring pYUB415 with cloned 686465 to 716464 bp of Mycobacterium bovis BCG genome at 4 ug/ml by agar plate method; format: functional, organism-based
[18] = system: Mycolicibacterium smegmatis; test: Antibacterial activity against Mycobacterium smegmatis ICHO1036 harboring pMV206 with cloned 700476 to 702854 bp of Mycobacterium bovis BCG genome at 4 ug/ml by agar plate method; format: functional, organism-based
[19] = system: Mycolicibacterium smegmatis; test: Antibacterial activity against Mycobacterium smegmatis ICHO1034 harboring pMV206 with cloned 685769 to 689308 bp of Mycobacterium bovis BCG genome at 4 ug/ml by agar plate method; format: functional, organism-based
[20] = system: Mycolicibacterium smegmatis; test: Antibacterial activity against Mycobacterium smegmatis ICHO1037 harboring pMV261 with cloned 4109204 to 4110235 bp of Mycobacterium bovis BCG genome at 4 ug/ml by agar plate method; format: functional, organism-based
[21] = system: Mycolicibacterium smegmatis; test: Antibacterial activity against Mycobacterium smegmatis MC2 155 assessed as induction of morphological changes at 1 ug/ml after 48 hrs by phase contrast/scanning electron microscopic analysis; format: functional, organism-based; details: str. MC2 155

Compound: Cc1cc(=O)n2c3c(c4c(cc13)c(COC(=O)CCCc1cn(CCOCCOCCOCCOCCOCCOCCOCCOCCOCCOCCNC(=O)CCCC[C@@H]3SC[C@@H]5NC(=O)N[C@@H]53)nn1)cc(=O)n4C)OC2
- MIC [1]: 6.25 µg/mL (≈ 5.46 µM)
- MIC [2]: 25 µg/mL (≈ 21.8 µM)
- Activity [3]: Active
- Activity [4]: Active
- Activity [5]: Active

Compound: NNC(=O)c1ccncc1 [ISONIAZID]
- MIC [1]: 25 µg/mL (≈ 182 µM)
- MIC [2]: 2.5 µg/mL (≈ 18.2 µM)
- inhibition [6]: inactive

Compound: Cc1cc(=O)n2c3c(c4c(cc13)c(CO)cc(=O)n4C)OC2
- MIC [7]: 6.3 µg/mL (≈ 21.1 µM)
- MIC [1]: 1 µg/mL (≈ 3.35 µM)
- Activity [8]: Active
- Activity [9]: inactive
- MIC [2]: 1 µg/mL (≈ 3.35 µM)
- Activity [10]: inactive
- Activity [11]: Active
- Activity [12]: inactive
- inhibition [6]: Active
- Activity [13]: Active
- MIC [14]: 4.2 µg/mL (≈ 14.1 µM)
- Activity [15]: Active
- MIC [16]: 5.2 µg/mL (≈ 17.4 µM)
- Activity [17]: inactive
- Activity [18]: Active
- Activity [19]: Active
- Activity [20]: Active
- Activity [21]: Active

Compound: COC(=O)CCCc1cn(CCOCCOCCOCCOCCOCCOCCOCCOCCOCCOCCNC(=O)CCCC[C@@H]2SC[C@@H]3NC(=O)N[C@@H]32)nn1
- MIC [1]: > 200 µg/mL
- MIC [2]: > 200 µg/mL
- Activity [5]: inactive
